In data set [1] the target is Voltage-gated inwardly rectifying potassium channel KCNH2 (Homo sapiens, UniProt Q12809). Description: Inhibition of human ERG by patch clamp technique. In general terms: In patch-clamp work, channel activity is measured electrically.
A short description of data set [2]: Clearance in rat at 1 mg/kg, iv. It counts as ADME, organism-based. Particulars: in vivo. Put shortly: (§1)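 Rat pharmacokinetics: oral dosing at 5 mg/kg in 10% DMSO in 0.5% aqueous methyl cellulose. Intravenous dosing at 1 mg/kg in 10% DMSO, 45% PEG400 and 45% propylene glycol. Plasma Cmax was taken after the oral dose and clearance after the iv dose, and oral bioavailability was derived.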

In data set [3] the target is T1, Glucocorticoid receptor (Homo sapiens, UniProt P04150).
T1 sequence (P04150 whole entry): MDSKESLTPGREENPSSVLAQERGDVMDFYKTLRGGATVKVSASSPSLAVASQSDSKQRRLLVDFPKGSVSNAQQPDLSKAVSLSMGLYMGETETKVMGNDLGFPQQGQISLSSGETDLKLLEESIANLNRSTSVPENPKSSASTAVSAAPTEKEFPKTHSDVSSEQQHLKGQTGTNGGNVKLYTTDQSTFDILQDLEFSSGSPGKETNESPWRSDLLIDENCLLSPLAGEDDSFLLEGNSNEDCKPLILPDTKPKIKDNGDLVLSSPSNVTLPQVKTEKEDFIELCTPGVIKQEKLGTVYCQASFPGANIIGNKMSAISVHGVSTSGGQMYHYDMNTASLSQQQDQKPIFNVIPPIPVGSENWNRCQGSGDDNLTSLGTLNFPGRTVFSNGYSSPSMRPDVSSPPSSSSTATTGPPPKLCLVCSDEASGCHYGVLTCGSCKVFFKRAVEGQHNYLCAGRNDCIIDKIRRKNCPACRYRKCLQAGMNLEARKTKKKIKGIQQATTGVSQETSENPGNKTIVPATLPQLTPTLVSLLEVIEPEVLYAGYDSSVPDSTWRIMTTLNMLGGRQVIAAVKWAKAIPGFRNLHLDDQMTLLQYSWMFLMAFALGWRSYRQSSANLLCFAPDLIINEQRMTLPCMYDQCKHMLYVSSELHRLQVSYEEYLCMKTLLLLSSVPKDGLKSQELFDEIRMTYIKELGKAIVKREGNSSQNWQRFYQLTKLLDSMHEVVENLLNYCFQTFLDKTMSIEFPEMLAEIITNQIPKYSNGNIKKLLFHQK
The experiment in a line: Antagonist activity at glucocorticoid receptor in human primary hepatocytes assessed as inhibition of glucocorticoid-induced TAT activity. It counts as cell-based, Hepatocyte. The procedure, abridged:
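Primary human hepatocytes stimulated with dexamethasone to induce tyrosine amino transferase (TAT) activity. Compounds were tested for their ability to block this dexamethasone effect as a measure of GR antagonism. They were also run without dexamethasone to check for TAT induction, a measure of GR agonism. Read-out was TAT activity, reported as K_i.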

Data set [4] concerns the target T2, Glucocorticoid receptor (Rattus norvegicus, UniProt P06536).
T2 sequence (P06536 whole entry): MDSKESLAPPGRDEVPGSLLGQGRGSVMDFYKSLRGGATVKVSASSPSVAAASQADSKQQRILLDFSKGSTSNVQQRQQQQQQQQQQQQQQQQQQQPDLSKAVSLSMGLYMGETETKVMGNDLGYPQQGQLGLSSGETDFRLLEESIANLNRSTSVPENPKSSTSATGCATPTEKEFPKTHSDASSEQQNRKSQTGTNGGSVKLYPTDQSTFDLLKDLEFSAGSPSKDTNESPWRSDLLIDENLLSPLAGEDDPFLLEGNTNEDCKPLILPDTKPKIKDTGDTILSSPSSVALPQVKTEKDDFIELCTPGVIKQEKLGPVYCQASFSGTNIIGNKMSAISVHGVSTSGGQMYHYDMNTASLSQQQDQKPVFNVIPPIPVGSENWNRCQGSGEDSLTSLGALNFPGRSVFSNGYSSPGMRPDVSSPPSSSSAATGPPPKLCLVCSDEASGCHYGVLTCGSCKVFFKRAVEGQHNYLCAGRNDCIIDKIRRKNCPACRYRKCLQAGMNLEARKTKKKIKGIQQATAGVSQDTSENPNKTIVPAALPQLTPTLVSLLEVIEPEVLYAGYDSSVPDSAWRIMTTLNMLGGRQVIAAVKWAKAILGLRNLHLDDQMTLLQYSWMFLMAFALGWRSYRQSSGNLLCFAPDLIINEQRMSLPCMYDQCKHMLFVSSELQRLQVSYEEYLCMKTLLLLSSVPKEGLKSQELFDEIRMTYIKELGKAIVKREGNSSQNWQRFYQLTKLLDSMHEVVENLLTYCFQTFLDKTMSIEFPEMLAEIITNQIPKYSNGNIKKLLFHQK
Description: Antagonist activity at glucocorticoid receptor in rat primary hepatocytes assessed as inhibition of glucocorticoid-induced TAT activity. The format is cell-based, Hepatocyte. Put shortly:
(§2)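 Glucocorticoid receptor antagonism was measured as blockade of dexamethasone-induced tyrosine amino transferase (TAT) activity. Cells were rat H4IIEC3 cells or primary hepatocytes from rat or cynomolgus monkey, as the line specifies.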

For data set [5], the system named is Hepatocyte. Description: Agonist activity at glucocorticoid receptor in dog primary hepatocytes assessed as […] TAT activity relative to control. The format is cell-based. As to conditions: Canis lupus familiaris.
The test system of data set [6] is Rattus norvegicus. The experiment in a line: Reduction in olanzapine-induced weight gain in rat at 20 mg/kg, po bid administered for 21 days measured from day 4 of compound dosing. It counts as functional, organism-based.
The nature of data set [7]: Oral bioavailability in rat at 5 mg/kg. The format is ADME, organism-based. Particulars: in vivo. Put shortly: as §1
A short description of data set [8]: Antagonist activity at glucocorticoid receptor in cynomolgus monkey primary hepatocytes assessed as inhibition of glucocorticoid-induced TAT activity. It counts as cell-based, Macaca fascicularis. Particulars: hepatocyte. The procedure, abridged: as §2
Data set [9] in a line: Agonist activity at glucocorticoid receptor in dog primary hepatocytes assessed as […] TAT activity. The format is cell-based. Particulars: Canis lupus familiaris, Hepatocyte.
The test system of data set [10] is Rattus norvegicus. The experiment in a line: Reduction in cortisone-induced glucose level in rat at 30 mg/kg, po bid. The format is functional, organism-based. The procedure, abridged:
(§3)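 Rats received cortisone 30 mg/kg sc once daily for six days. Test agent was given orally twice daily at 30 mg/kg. Glucose and insulin levels were compared with cortisone-only and no-cortisone controls, with mifepristone at the same oral regimen as positive control.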

The target in data set [11] is T1, Glucocorticoid receptor. Description: Binding affinity to human recombinant glucocorticoid receptor by fluorescence polarization assay. For orientation: Polarisation of emitted light reports the rotation of a fluorescent probe.
In data set [12] the target is T2, Glucocorticoid receptor. The experiment in a line: Agonist activity at glucocorticoid receptor in rat primary hepatocytes assessed as inhibition of glucocorticoid-induced TAT activity. The format is cell-based, Hepatocyte.
The nature of data set [13]: Cmax in rat at 5 mg/kg, po. It counts as ADME, organism-based. Further details: dose 5 mg/kg, route oral. Particulars: in vivo. Put shortly: as §1
Data set [14] deals with T3, Glucocorticoid receptor (Rattus norvegicus) (UniProt P06536).
T3 sequence (whole entry): T2 sequence (P06536 whole entry)
Description: Agonist activity at glucocorticoid receptor in rat primary hepatocytes assessed as inhibition of glucocorticoid-induced TAT activity relative to control. Particulars: Hepatocyte. The format is cell-based.

The subject of data set [15] is Hepatocyte. The experiment in a line: Antagonist activity at glucocorticoid receptor in cynomolgus monkey primary hepatocytes assessed as inhibition of glucocorticoid-induced TAT activity relative to control. It counts as cell-based. Particulars: Macaca fascicularis. The procedure, abridged:
as §2

Data set [16] concerns the target T3, Glucocorticoid receptor (Rattus norvegicus). The experiment in a line: Antagonist activity at glucocorticoid receptor in rat primary hepatocytes assessed as inhibition of glucocorticoid-induced TAT activity relative to control. The format is cell-based. Particulars: Hepatocyte. The procedure, abridged: as §2
Data set [17] concerns Rattus norvegicus. The experiment in a line: Reduction in cortisone-induced insulin level in rat at 30 mg/kg, po bid. It counts as functional, organism-based. Put shortly: as §3

The structures appear in SMILES notation. The source made the active and inactive calls. The calls are words filed in the database; no cut-off is given here.

Chain of Voltage-gated inwardly rectifying potassium channel KCNH2 (Q12809 whole entry): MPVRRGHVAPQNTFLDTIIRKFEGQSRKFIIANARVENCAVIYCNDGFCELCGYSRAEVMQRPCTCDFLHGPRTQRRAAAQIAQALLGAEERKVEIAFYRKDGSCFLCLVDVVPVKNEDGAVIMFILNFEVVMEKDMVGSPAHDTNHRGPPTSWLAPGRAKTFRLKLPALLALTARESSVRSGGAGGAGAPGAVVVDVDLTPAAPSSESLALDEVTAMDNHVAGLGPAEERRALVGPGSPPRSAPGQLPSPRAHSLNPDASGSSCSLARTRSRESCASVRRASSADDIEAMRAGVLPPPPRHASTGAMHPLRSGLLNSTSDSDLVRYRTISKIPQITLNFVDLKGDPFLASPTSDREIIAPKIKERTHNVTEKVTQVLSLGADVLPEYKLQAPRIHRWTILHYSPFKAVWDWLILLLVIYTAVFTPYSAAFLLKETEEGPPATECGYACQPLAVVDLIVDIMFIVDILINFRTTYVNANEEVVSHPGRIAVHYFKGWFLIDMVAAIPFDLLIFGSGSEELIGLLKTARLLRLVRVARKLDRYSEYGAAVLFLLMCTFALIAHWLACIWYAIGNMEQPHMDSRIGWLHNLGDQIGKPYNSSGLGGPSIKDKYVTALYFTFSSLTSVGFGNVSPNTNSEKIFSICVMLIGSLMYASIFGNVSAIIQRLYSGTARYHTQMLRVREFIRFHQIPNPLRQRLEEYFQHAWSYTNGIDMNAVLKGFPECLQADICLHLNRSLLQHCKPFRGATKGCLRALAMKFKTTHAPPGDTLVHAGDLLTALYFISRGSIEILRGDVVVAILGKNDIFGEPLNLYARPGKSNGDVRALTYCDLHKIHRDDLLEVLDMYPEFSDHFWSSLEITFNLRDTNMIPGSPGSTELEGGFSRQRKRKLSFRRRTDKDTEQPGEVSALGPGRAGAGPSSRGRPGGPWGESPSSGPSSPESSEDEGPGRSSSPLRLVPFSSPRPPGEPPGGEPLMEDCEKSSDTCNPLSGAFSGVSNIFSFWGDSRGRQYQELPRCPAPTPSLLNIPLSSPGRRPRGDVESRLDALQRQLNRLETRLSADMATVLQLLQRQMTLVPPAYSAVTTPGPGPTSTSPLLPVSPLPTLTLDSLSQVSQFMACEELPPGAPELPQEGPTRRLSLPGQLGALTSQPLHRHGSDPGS

For orientation: IC50 means the concentration that inhibits the measured activity by half. The term clearance denotes a measure of how efficiently the substance is removed, as volume per time. The Ki is the equilibrium dissociation constant of an inhibitor or competing ligand from its target. A word on the Emax: it is the size of the effect at its maximum, as opposed to the concentration needed. The bioavailability is the share of a dose that reaches the circulation, judged against a reference dose that is usually intravenous. By EC50 is commonly meant the concentration giving half of the maximal effect. Usually Cmax stands for the highest concentration seen after dosing. In the case of `O=C(c1ccccn1)[C@]12Cc3cnn(-c4ccc(F)cc4)c3C=C1CCN(S(=O)(=O)c1ccc(C(F)(F)F)cc1)C2` [DAZUCORILANT], in data set [1], the IC50 was 5000 nM. The compound also came in with a clearance in data set [2] of 11 mL/min/kg. Also, the Ki was determined as 100 nM in data set [3], 13 nM in [4], 765 nM in data set [8] and 0.16 nM in [11]. Also, the Emax stood at 110% in data set [5] and 51% in [14]. The result in data set [6] and in data set [10] was Active. This compound came in with a bioavailability in data set [7] of 31%. In addition, the figures for the concentration for a half-maximal effect (EC50) in data set [9] and in data set [12] were 1600 nM and 280 nM, respectively. Further, in [13], the highest concentration (Cmax) is 375 ng/mL. For the same compound, the Imax in [15] came out at 100%; in [16] it was 62%. In data set [17], the result was inactive.

The values above are taken from ChEMBL document CHEMBL3734698, “1H-Pyrazolo[3,4-g]hexahydro-isoquinolines as potent GR antagonists with reduced hERG inhibition and an improved pharmacokinetic profile” (Bioorg Med Chem Lett, 2015).
